{"source": "paper PMC9064382", "about": "(RSC Advances, 2019)", "key": {"[1]": {"target": "T1, hOATP2B1 (Homo sapiens, UniProt O94956)", "T1 sequence (O94956 1-709)": "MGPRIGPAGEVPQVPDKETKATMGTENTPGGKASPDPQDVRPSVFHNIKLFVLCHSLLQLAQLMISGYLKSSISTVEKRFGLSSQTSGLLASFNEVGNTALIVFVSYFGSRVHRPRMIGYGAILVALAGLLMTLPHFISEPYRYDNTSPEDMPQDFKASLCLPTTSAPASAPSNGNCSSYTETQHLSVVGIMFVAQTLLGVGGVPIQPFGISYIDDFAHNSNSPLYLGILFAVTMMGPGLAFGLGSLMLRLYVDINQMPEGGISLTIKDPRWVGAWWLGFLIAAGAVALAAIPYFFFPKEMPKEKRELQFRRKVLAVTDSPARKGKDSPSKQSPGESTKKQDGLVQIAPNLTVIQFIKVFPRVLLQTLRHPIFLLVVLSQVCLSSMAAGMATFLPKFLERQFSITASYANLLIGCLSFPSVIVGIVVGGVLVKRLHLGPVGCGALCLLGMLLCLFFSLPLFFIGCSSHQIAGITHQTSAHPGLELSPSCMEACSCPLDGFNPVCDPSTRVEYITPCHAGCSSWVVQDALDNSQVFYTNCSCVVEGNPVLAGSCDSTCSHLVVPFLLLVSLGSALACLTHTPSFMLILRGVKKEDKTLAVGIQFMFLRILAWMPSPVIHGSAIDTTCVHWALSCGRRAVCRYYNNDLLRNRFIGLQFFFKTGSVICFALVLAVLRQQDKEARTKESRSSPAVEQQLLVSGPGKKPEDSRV", "format": "in vitro ADME", "summary_of_the_method": "(§1)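 Transfected and mock cells were incubated 2 min at 37 °C with 200 nmol L−1 3H-ES plus test compound. The screen used a single 100 μmol L−1 concentration with reference inhibitors as positive controls, giving an inhibition rate (n = 3, mean ± sd). […] DMSO was <0.2%. Cells were stopped with cold DPBS, rinsed three times, lysed in 0.1 mol L−1 NaOH and counted by scintillation (dpm).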"}, "[2]": {"target": "T2, hOAT3 (Homo sapiens, UniProt Q8TCC7)", "T2 sequence (Q8TCC7 1-542)": "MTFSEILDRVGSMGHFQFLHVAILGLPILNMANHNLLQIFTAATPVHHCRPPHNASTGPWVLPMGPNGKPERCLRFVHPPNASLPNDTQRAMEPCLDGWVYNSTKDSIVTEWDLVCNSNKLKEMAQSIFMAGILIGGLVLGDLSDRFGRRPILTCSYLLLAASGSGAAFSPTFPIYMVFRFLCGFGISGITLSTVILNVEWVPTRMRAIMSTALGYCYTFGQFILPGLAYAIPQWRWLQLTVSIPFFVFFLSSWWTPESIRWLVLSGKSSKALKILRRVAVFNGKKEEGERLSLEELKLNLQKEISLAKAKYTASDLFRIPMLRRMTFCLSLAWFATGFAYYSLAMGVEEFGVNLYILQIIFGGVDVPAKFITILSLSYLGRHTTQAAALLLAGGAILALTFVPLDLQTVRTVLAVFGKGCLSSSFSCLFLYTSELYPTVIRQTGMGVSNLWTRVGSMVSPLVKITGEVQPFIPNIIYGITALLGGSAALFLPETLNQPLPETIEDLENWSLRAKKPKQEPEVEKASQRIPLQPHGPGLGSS", "assay": "Inhibition of 3H-ES uptake in hOAT3-transfected cells by liquorice ingredients", "format": "in vitro ADME", "settings": "read-out: IC50 on hOAT3; 3H-ES probe, 2 min", "summary_of_the_method": "as §1"}}, "data": [{"smiles": "C=CC(C)(C)c1cc(/C=C/C(=O)c2ccc(O)cc2)c(OC)cc1O", "note": "[licochalcone A]", "values": [{"measurement": "IC50", "setting": "[1]; read-out: IC50 on hOATP2B1, 3H-ES probe, 2 min", "value": 1090, "unit": "nM"}, {"measurement": "inhibition of hOATP2B1", "setting": "[1]; screening at 100 μm", "value": "strong inhibitors"}, {"measurement": "IC50", "setting": "[2]", "value": 3600, "unit": "nM"}]}]}
